Experiment [1] has as its target Gamma-aminobutyric acid receptor subunit alpha-6 (Rattus norvegicus) (UniProt P30191). Kind of experiment: Displacement of [3H]Muscimol from GABAAalpha6 receptor in Sprague-Dawley rat brain cerebellum membrane at 1 mM. It is filed as tissue-based. A digest of the protocol:
(§1)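 Well-washed membranes from adult male Sprague-Dawley rat cortex or cerebellum (50–200 μg protein). Incubated 60 min on ice in 50 mM Tris/citrate, pH 7.3, with 6 nM [3H]muscimol and test compound. […] Filtered and counted by scintillation. IC50 and pseudo-Hill coefficient obtained by nonlinear regression.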

Experiment [2] is filed under the species Rattus norvegicus. Kind of experiment: Displacement of [3H]Muscimol from GABAA alpha-1-alpha-5 receptor in Sprague-Dawley rat brain cortex membrane at 100 uM. The gist of the method: as §1
The species named for experiment [3] is Rattus norvegicus. Kind of experiment: Displacement of [3H]Muscimol from GABAA alpha-1-alpha-5 receptor in Sprague-Dawley rat brain cortex membrane at 1 mM. The gist of the method:
as §1

Experiment [4] concerns the target Gamma-aminobutyric acid receptor subunit alpha-6 (Rattus norvegicus) (UniProt P30191). Kind of experiment: Displacement of [3H]Muscimol from GABAAalpha6 receptor in Sprague-Dawley rat brain cerebellum membrane at 100 uM. It is filed as tissue-based. The gist of the method: as §1

Active and inactive are the calls of the source. The rule behind the calls is not given here.

Sequence of Gamma-aminobutyric acid receptor subunit alpha-6 (Rattus norvegicus) (P30191 whole entry): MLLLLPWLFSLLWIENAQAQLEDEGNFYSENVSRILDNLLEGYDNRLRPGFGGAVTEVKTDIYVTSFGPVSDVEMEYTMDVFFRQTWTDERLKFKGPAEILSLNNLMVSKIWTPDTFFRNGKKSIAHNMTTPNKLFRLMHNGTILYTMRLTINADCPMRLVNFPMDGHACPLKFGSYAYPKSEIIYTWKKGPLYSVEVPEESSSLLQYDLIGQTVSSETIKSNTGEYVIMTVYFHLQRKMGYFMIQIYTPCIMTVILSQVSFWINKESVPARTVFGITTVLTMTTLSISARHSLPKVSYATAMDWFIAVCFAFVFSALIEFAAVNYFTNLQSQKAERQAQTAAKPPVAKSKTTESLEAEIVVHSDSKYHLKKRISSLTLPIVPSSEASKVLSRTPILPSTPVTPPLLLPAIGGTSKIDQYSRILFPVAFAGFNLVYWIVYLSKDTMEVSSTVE

Take `Oc1nnc(C2CCCCC2)o1`: the inhibition is 1% in experiment [1], 18% in experiment [2] and -2% in experiment [3].
Consider `CN1CCC(c2nnc(O)o2)CC1`, for which the inhibition in experiment [1] was 26%; in experiment [2] it was 4%; in experiment [3], 27%; in experiment [4], 6%.
Take `CN(C)Cc1nnc(S)o1`: the inhibition in experiment [1] was determined as 37%; in experiment [2], 22%; in experiment [3], 47%; in experiment [4], 3%.
`c1ccc(CN2CCC(c3nnco3)CC2)cc1`: the inhibition is -5% in experiment [1], -5% in experiment [2], 1% in experiment [3] and 1% in experiment [4].
As to `Sc1nnc(C2CCCNC2)o1` (stereo not given), the inhibition in experiment [1] came to 42%; in experiment [2] it was 12%; in experiment [3], 51%; in experiment [4], 15%.
Turning to `S=c1[nH]nc(C2CCCCC2)o1`, the inhibition in experiment [1] was -3%; in experiment [2], 10%; in experiment [3], 18%; in experiment [4], 0%.
Regarding `Oc1nnc([C@@H]2CCCN2)o1`, the inhibition in experiment [1] was determined as 13%; in experiment [2], 5%; in experiment [3], 10%; in experiment [4], 8%.
For `Oc1nnc(C2CCNCC2)n1Cc1ccccc1`, in that order: 52%, 18%, 56% and 14%.
For `Oc1nnc(C2CCN(Cc3ccccc3)CC2)o1` the same measures were 30%, 12%, 50% and 7%.
With `Sc1nnc([C@@H]2CCCN2)o1`, the inhibition in experiment [1] was 31%; in experiment [2] it was 21%; in experiment [3] it was 36%; in experiment [4], -2%.
For `Sc1nnc(C2CCN(Cc3ccccc3)CC2)o1` the same measures were 30%, 3%, 33% and 6%.
For `CNCc1nnc(O)o1` the same measures were 64%, 14%, 58% and 22%.
For `NCCc1nnc(S)o1` the same measures were 67%, 9%, 61% and 23%.
`Cc1nnc(O)o1`: the inhibition in experiment [1] turned out to be 4%; in experiment [2] it was 7%; in experiment [3], 26%; in experiment [4], 3%.
For `CNCc1nnc(S)o1` the same measures were 16%, 17%, 24% and 9%.
For `Sc1nnc(C2CCNCC2)n1Cc1ccccc1`, the inhibition is -6% in experiment [2] and 13% in experiment [4].
On to `NCc1nnc(S)n1Cc1ccccc1`, for which the outcome in experiment [1], in experiment [2], in experiment [3] and in experiment [4] was inactive.
For `CN(C)Cc1nnc(O)o1`, the inhibition in experiment [1] is 26%; in experiment [2], 3%; in experiment [3], 27%; in experiment [4], 5%.
In the case of `Cc1nnc(S)o1`, the inhibition in experiment [1] was -3%; in experiment [2], 20%; in experiment [3], 10%; in experiment [4], -4%.
As to `CN1CCC(c2nnc(S)o2)CC1`, the inhibition in experiment [1] turned out to be 27%; in experiment [2] it was 6%; in experiment [3], 48%; in experiment [4], 8%.
Take `C[C@@H](N)c1nnc(O)o1`: the inhibition is 34% in experiment [1], 26% in experiment [2], 16% in experiment [3] and 13% in experiment [4].
For `NCc1nnc(O)n1Cc1ccccc1` the same measures were 2%, 4%, 11% and 1%.
